In PMC9282716 (Cell reports, 2022):
Like-named read-outs stand apart in the source and are kept apart here. Each block holds one compound with its values, some of them ahead of it.

Columns and labels:
[1] = system: Hs68 cells; assay: TR-FRET cAMP assay in normal fibroblast cell line Hs68; assay type: cell-based, human; conditions: 10 μM agonist, Hs68 fibroblasts
[2] = molecular target: T1, EP2 receptor (Homo sapiens, UniProt P43116); assay: cell-based; assay type: cell-based
[3] = system: EP2-deleted SK-N-AS cells; assay: TR-FRET cAMP assay in EP2 knockout SK-N-AS cell lines; assay type: cell-based, human; conditions: read-out: PGE2 EC50 for cAMP
Method in brief: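 EP2-knockout SK-N-AS lines were made with lentiCRISPRv2 sgRNAs, selected with puromycin (2 µg/mL) and verified by sequencing. […] After lysis with cAMP-d2 and anti-cAMP cryptate and 1 h at RT, TR-FRET was read (ex 340 nm; em 665/590 nm), n = 4. EC50 came from concentration–response curves.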

[4] = molecular target: T1, EP2 receptor; assay: Cell-based TR-FRET cAMP assay in BE

T1 sequence (P43116 whole entry): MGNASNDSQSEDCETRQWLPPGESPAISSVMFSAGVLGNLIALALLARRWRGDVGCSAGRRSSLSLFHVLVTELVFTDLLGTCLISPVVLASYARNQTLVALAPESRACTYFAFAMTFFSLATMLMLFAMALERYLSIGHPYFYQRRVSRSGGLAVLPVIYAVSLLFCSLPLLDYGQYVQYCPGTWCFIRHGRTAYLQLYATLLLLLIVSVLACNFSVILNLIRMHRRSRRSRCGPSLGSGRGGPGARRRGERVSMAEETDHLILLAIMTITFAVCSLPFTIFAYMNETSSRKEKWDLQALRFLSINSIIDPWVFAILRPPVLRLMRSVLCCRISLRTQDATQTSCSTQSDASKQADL

SMILES: O=C1CC[C@H](/C=C/[C@@H](O)Cc2ccccc2)N1CCCCCCc1nn[nH]n1 [CAY10598]
cAMP production [1]: more cAMP production than EP2 agonist butaprost and PGE2

IC50, inhibition of PGE2-induced cAMP production [2]: no effect
SMILES: CCOc1c2c(c(OCC)c3ccccc13)C(=O)N(c1ccc(CC(=O)NS(=O)(=O)c3ccccc3)cc1)C2 [GW627368X]

EC50 ([3]; Homo sapiens, SK-N-AS): > 10 µM | EC50 ([3]; EP2 KO2 SK-N-AS cell line): > 10 µM
SMILES: CCCCC[C@H](O)/C=C/[C@H]1[C@H](O)CC(=O)[C@@H]1C/C=C\CCCC(=O)O [PGE2, Prostaglandin E2]

EC50 ([2]; agonist EC50 for cAMP induction, SK-N-AS cells, n = 4): 0.17 µM | EC50 [4]: 0.47 µM
SMILES: CCCC1([C@H](O)C/C=C/[C@H]2[C@H](O)CC(=O)[C@@H]2CCCCCCC(=O)OC)CCC1 [butaprost]
